# Measured values from paper PMC5814953 (Nucleic Acids Research, 2017).
# Ends that are not written are not given here. Peptide text beside a SMILES is read from it. * marks the point of attachment. Biotin = O=C1N[C@H]2[C@H](CS[C@H]2CCCCC(=O)*)N1
# Columns and labels:
# [1] = system: Ani2; test: 2D 1H ROESY NMR, cis-trans isomerization of NTD peptide by Ani2; assay type: biochemical, Schizosaccharomyces pombe
# [2] = system: Ani1; test: 2D 1H ROESY NMR, cis-trans isomerization of NTD peptide by Ani1; assay type: biochemical, Schizosaccharomyces pombe
# [3] = 2D 1H ROESY NMR of NTD peptide in the absence of isomerase; assay type: physicochemical; settings: pH 6.5, 25°C
# Outline: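 Synthetic NTD peptide at 2 mM in 20 mM phosphate buffer (90% H2O/10% D2O), pH 6.5, run at 25°C. No isomerase was added; the paired runs contained 0.03 mM bacterially produced Ani1 or Ani2.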
# [4] = system: Sim3-FLAG; test: Biotinylated peptide pull-down of Sim3-FLAG from yeast cell extract, immunoblot; assay type: binding, Schizosaccharomyces pombe
# [5] = target: T1, Sim3-His, bacterially purified recombinant Sim3 protein (S. pombe, UniProt Q9USQ4 1-396); test: ITC
# T1 sequence (looked up): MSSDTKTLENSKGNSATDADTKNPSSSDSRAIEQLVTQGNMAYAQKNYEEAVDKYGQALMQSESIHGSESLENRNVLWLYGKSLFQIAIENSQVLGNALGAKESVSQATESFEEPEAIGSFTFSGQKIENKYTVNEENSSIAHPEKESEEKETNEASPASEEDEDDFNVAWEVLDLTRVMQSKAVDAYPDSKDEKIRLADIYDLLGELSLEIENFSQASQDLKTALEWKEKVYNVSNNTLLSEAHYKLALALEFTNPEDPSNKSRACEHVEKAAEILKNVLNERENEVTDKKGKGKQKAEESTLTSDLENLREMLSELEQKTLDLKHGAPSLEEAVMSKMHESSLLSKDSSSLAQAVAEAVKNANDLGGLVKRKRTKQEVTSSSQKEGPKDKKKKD
molecule,measurement,setting,value
SLMAEPGDPIPRPR,cis-trans exchange cross-peaks,"[1]; presence of 0.03 mM Ani2, 2 mM peptide, 20 mM phosphate (90% H2O + 10% D2O, pH 6.5), 25°C",two prominent and reproducible exchange cross-peaks corresponding to Ile14 and Arg16
same,cross peaks corresponding to P10 or P13,"[1]; presence of Ani2, 2 mM peptide, pH 6.5, 25°C",No cross peaks were found corresponding to P10 or P13
same,cis-trans exchange cross-peaks,"[2]; presence of 0.03 mM Ani1, 2 mM peptide, 20 mM phosphate (90% H2O + 10% D2O, pH 6.5), 25°C",two prominent and reproducible exchange cross-peaks corresponding to Ile14 and Arg16
same,cross peaks corresponding to P10 or P13,"[2]; presence of Ani1, 2 mM peptide, pH 6.5, 25°C",No cross peaks were found corresponding to P10 or P13
same,cis-trans exchange cross-peaks,"[3]; absence of Ani1 or Ani2, 2 mM peptide, 20 mM phosphate",no cross-peaks were observed
same,speed of the cis- and trans-conformational switch,"[3]; absence of Ani1 or Ani2, too slow to be detected under the NMR time scale, 2 mM peptide",< 0.1 s⁻¹
CC[C@H](C)[C@H](NC(=O)[C@@H]1CCCN1C(=O)[C@H](CC(=O)O)NC(=O)CNC(=O)[C@@H]1CCCN1C(=O)[C@H](CCC(=O)O)NC(=O)[C@H](C)NC(=O)[C@H](CCSC)NC(=O)[C@H](CC(C)C)NC(=O)[C@H](CO)NC(=O)[C@H](CCCCN)NC(=O)[C@H](CCCCN)NC(=O)[C@H](C)NC(=O)[C@@H](N)CCSC)C(=O)N1CCC[C@H]1C(=O)N[C@@H](CCCNC(=N)N)C(=O)N1CCC[C@H]1C(=O)N[C@@H](CCCNC(=N)N)C(=O)N[C@@H](CCCCN)C(=O)N[C@@H](CCCCN)C(=O)N[C@@H](CCCNC(=N)N)C(=O)N[C@@H](Cc1ccc(O)cc1)C(=O)N[C@@H](CCCNC(=N)N)C(=O)N1CCC[C@H]1C(=O)NCC(=O)N[C@H](C(=O)N[C@H](C(=O)N[C@@H](C)C(=O)N[C@@H](CC(C)C)C(=O)N[C@@H](CCCNC(=N)N)C(=O)N[C@@H](CCCCNC(=O)CCCC[C@@H]1SC[C@@H]2NC(=O)N[C@@H]21)C(=O)O)[C@@H](C)O)[C@@H](C)O [WT SpCENP-A NTD] (H-MAKKSLMAEPGDPIPRPRKKRYRPGTTALRK(Biotin)-OH; N-terminus and C-terminus assumed),reduction of Sim3-FLAG interaction,"[4]; WT peptide, absence of both ani1 and ani2, vs WT cells (1–0.57)",~43%
same,effect of single null mutation of ani1 or ani2 on Sim3-FLAG binding (in words),"[4]; Δani1 or Δani2 single mutant cell extract, Figure 6B bottom gel",did not grossly affect the binding
"MAKKSLMAEAGDAIARARKK (peptide, UniProt Q9Y812 1-20, looked up, also: biotinylated, position not given here) [SpCENP-A NTD 4PA peptide (quadruple P-to-A mutations of the GRANT prolines), biotinylated]",Kd,[5],4.5 µM
